# Compound activity: PubChem BioAssay, several laboratories
# Rows were chosen to be rich in hits. Some 4.9% of all compounds tested hit in one or more screens of this group.
# NPY Y2 blocker: blocks the human neuropeptide Y Y2 receptor; P49146; NPY-Y2 expressing cells, antagonist mode; inhibition, % at 2.7 µM; hit rate 0.99% among 140,000; AID 793; in the data active = inhibition above about 17%;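 also: 0% = vehicle with agonist challenge and 100% = reference antagonist with challenge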
# Target sequence (P49146 whole entry, looked up): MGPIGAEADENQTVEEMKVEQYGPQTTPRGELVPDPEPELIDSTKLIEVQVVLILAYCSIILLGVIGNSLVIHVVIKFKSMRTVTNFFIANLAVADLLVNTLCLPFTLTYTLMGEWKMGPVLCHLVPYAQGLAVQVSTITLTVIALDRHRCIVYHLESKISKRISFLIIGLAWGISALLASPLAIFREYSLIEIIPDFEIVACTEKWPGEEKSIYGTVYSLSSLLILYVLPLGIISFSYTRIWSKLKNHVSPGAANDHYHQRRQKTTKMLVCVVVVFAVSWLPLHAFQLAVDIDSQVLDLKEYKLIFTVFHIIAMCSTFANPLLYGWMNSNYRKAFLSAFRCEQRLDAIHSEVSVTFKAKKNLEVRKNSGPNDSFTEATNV
# NPY2 pot ag: potentiates or activates human NPY-Y2 receptor; AID 1359; hit rate 0.45% among 220,000; P49146; activation, % at 3.6 µM; cells expressing NPY-Y2, potentiator/agonist read-out; in the data active = activation above about 27%;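 also: cells stimulated with NPY near EC25 plus isoproterenol at EC100; 0% = vehicle plus submaximal agonist and 100% = vehicle plus saturating agonist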
# NPY-Y1 antag: blocks the human neuropeptide Y Y1 receptor. AID 1040. inhibition, % at 3.6 µM. P25929. hit rate 1% among 200,000. HEK293-CNG Y1 cells, membrane potential fluorescence; NPY at EC95, then isoproterenol;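 active = inhibition above the campaign mean inhibition of all tested compounds plus 3 SD, cut at about 20% in these data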;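 also: 0% = DMSO wells given NPY plus isoproterenol and 100% = isoproterenol alone without NPY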
#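 Material: HEK293 cells co-expressing NPY Y1 receptor and cyclic-nucleotide gated channel. Timing: compound incubation 1 h at room temperature, readout 45 min post-stimulation. Signal: fluorescence, membrane potential probe.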
# RAM network inh: yeast RAM network inhibition | hit rate 1.8% among 190,000 | inhibition, % at 50 µM | S. cerevisiae dse1pr::URA3 reporter, 5-FOA growth OD615, 2 d; analog-sensitive cbk1-as2 kinase mutant strain;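 active = inhibition above a set limit, 3 SD over mean compound inhibition, cut at about 8.4% in these data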;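 also: 0% = DMSO-only wells with no growth and 100% = 10 µM 1-NA-PP1 full growth; inhibition rescues growth on 5-FOA so higher OD means more RAM inhibition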
# NPY1 pot ag: potentiates or activates human NPY-Y1 receptor | P25929 | NPY-Y1 expressing cells, potentiator/agonist activation | activation, % at 3.6 µM | hit rate 0.37% among 220,000 | AID 1304; in the data active = activation above about 33%, passing the limit was not always enough;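 also: cells stimulated with NPY at EC10 then isoproterenol at EC100; 0% = low agonist plus stimulus and 100% = saturating agonist plus stimulus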
# WT yeast gro inh: growth inhibition of WT yeast, mitochondrial fusion screen; mitochondrial fusion phenotypic screen, WT strain; hit rate 2.1% among 190,000; inhibition, % at 10 µM; in the data active = inhibition above about 58%; tested in S. cerevisiae
# * hit, by the source's call; · = no result shown.
SMILES,NPY Y2 blocker,NPY2 pot ag,NPY-Y1 antag,RAM network inh,NPY1 pot ag,WT yeast gro inh
CCCC12CN3CCN(CC(C3)/C1=N\NC(=O)c1ccccc1N)C2,2,0,0,1,-17,1
O=C(COC(=O)Cc1c(Cl)cccc1Cl)Nc1ccccc1-c1ccccc1,7,-7,7,10*,-31,81*
O=[N+]([O-])c1cc(C(F)(F)F)ccc1NCCc1c[nH]c2ccc(O)cc12,-2,0,-3,-2,3,79*
C#C[C@]1(O)CC[C@H]2[C@@H]3CCc4cc(OC5CCCC5)ccc4[C@H]3CC[C@@]21C,·,2,7,·,-14,96*
COc1cc(/C=N/OCC(=O)NC2CCCCC2C)ccc1OCc1ccc(Cl)cc1 (configuration not stated),5,4,6,11*,-9,22
CCOC(=O)c1c(C)[nH]c(C(=O)OCC(=O)NC(C)(C)C)c1C,·,19,-5,0,-1,-10
CCOC(=O)c1c(Nc2ccc(Cl)cc2)sc(/C=C2\C=Nc3ccccc32)c1O,0,-6,-2,9.3*,-2,-3
Cc1nnc(SCc2nc(N)nc(Nc3ccccc3)n2)s1,2,7,-2,0,-13,6
Cc1cc(C)c2c(c1)/C(=N/Nc1ccc(S(N)(=O)=O)cc1[N+](=O)[O-])CCC2,·,-4,0,6,13,-3
Cc1ccc(OCCN2C(=O)C(=O)c3cc(C)ccc32)cc1,·,-24,21*,4,-18,7
CC(=O)N(Cc1cccs1)Cc1cc2cc(C)c(C)cc2nc1Cl,·,-21,-2,0,-15,25
CN(C)S(=O)(=O)Oc1cccc(C(=O)Nc2cccc(Cl)c2)c1,-1,10,0,2,19,-9
CCN(CC)S(=O)(=O)c1ccc2c(c1)nc(CCC(=O)Nc1cccc(C(F)(F)F)c1)n2CC,-1,7,-5,3,16,-12
CC(C)Cn1c(=O)c(C(=O)Nc2ccccc2S(N)(=O)=O)c(O)c2ccccc21,7,-1,10,0,9,73*
O=C(CSCC(=O)OCC(=O)c1ccc(Br)cc1)Nc1cccc2ccccc12,4,-25,-3,10*,9,17
O=S(=O)(/N=C(/NS(=O)(=O)c1ccccc1)c1ccccc1)c1ccccc1,·,12,1,1,13,-13
Cc1ccccc1OCC(=O)Nc1ccc2c(c1)C(=O)c1ccccc1C2=O,3,14,0,3,-10,18
O=C(NCCCc1ccccc1)Nc1cccc(Cl)c1,6,0,6,1,5,77*
CCCCCCCCCCCCCCCC[n+]1ccc(C(N)=O)cc1,1,8,-2,-1,-13,99*
Cc1cccc(NC(=O)c2ccc(COc3ccc(Cl)cc3Cl)o2)n1,15,-40,12,3,-35,60*
CCc1nc2cc(C)nn2c2nc3ccccc3n12,0,-9,3,1,3,-7
COCCCN1C(=O)C(=O)/C(=C(/O)c2ccccc2)C1c1ccc2c(c1)OCO2 (configuration not stated),-1,-9,8,9.7*,17,12
O=C1Nc2ccc(Br)cc2C12NNc1ccccc1O2 (configuration not stated),·,21,-6,8,34,88*
Cc1ccc2c(c1)c1c3n2CCN(C(=O)C2CC2)C3CCC1 (configuration not stated),2,-6,0,0,-12,8
CO/N=C/C(=N\Nc1ccc(C)cc1)C(=O)c1ccc(OC)cc1,1,3,0,10*,12,-9
SMILES,NPY Y2 blocker,NPY2 pot ag,NPY-Y1 antag,RAM network inh,NPY1 pot ag,WT yeast gro inh
Cc1ccc(SCCC(=O)OCC(=O)Nc2ccc(S(N)(=O)=O)cc2)cc1,·,-16,·,·,-43,·
CCn1c(=N)n(CC(O)c2ccccc2)c2ccccc21 (configuration not stated),3,3,0,2,-25,-10
CC(=O)N1N=C(c2cccs2)CC1c1ccc(C)o1 (configuration not stated),·,17,3,-2,13,11
Cn1c(-c2c(N)n(-c3ccccc3)c3nc4ccccc4nc23)nc2ccccc21,-2,12,3,0,-2,59*
CC(=O)OCC(=O)N1N=C(c2ccc3ccccc3c2)CC1c1ccccc1 (configuration not stated),·,-21,6,7,0,68*
Cc1nn(-c2ccc([N+](=O)[O-])cc2)c2c1C(c1cccc(Br)c1)N1C(=N2)C(=O)Nc2ccccc21 (configuration not stated),-3,16,3,10*,4,9
CC(=O)/C(C#N)=C1\NC(=O)C(Cc2ccccc2Cl)S1 (configuration not stated),4,-8,4,5,-3,76*
COc1ccc(NC(=O)c2cc(C(C)C)on2)c(OC)c1,1,-2,7,-1,-20,25
CCCCCCCCC(=O)NNC(=O)c1c(O)c2ccccc2n(CCC)c1=O,·,4,6,8.8*,12,-4
Cc1cccc(-c2n[nH]c(=S)n2Cc2ccccc2)c1,3,-8,9,2,-6,72*
S=C1NCCc2ccc(Cl)cc2C1c1ccccc1Cl (configuration not stated),1,16,-3,1,12,68*
Cc1cc(NC(=O)CSc2nnc(-c3ccoc3C)n2N)no1,1,-3,14,4,37,12
c1cncc(-c2nc(N3CCCCCC3)c3ccccc3n2)c1,10,-5,8,1,1,55
Cc1cc(C)c2c(C)c(C(=O)Nc3c(C)n(C)n(-c4ccccc4)c3=O)oc2c1,3,1,0,-2,4,-12
CCc1cc(-c2n[nH]c(=S)n2-c2ccccc2C)cs1,7,2,-5,1,-8,60*
CCOC(=O)c1cc2sccc2n1Cc1ccccc1,11,6,2,1,2,34
CCCS(=O)(=O)NCCc1cc2ccc(OC)cc2[nH]c1=O,2,-4,-4,0,12,3
CSC(=S)N/N=C(\C)c1ccc(Br)cc1,·,-9,0,3,16,68*
CN(C(=S)Nc1cccnc1)c1ccc(O)cc1,1,2,0,1,-12,-9
CCOc1ccc(OCC)c(NC(=O)CSCCc2ccccn2)c1,·,-33,3,0,11,-12
Cn1c(NC(=O)c2ccc(Cl)cc2)cc(=O)n(C)c1=O,·,1,-3,0,5,12
COCCCN1CN(S(=O)(=O)c2ccc(Cl)cc2)c2nc3ccccc3nc21,1,-4,13,4,7,0
